How the values were obtained:
[1] = molecular target: Adenosine A2 receptor (guinea pig); assay: Binding affinity against adenosine A2 receptor of striatal membrane using [3H]CGS-21680 as a radioligand
[2] = system: Cavia porcellus; assay: Bronchodilatory effect, 50% inhibition of spasmogen-induced response in male Hartley guinea pigs on intraduodenal administration; format: functional
Method in brief: (§1)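 Urethane-anesthetized (1.5 g/kg ip), ventilated male Hartley guinea pigs; compound suspended in 0.5% carboxymethylcellulose given intraduodenally 5 min before iv acetylcholine 40 μg/kg (jugular, every 15 min, after three stable responses); Konzett–Rossler overflow bronchospasm and carotid-pulse heart rate followed 110 min.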

[3] = organism: Cavia porcellus; assay: Effective concentration required in vitro for heart stimulation (right atrium) in guinea pig; format: functional; conditions: Cardiac atrium
Method in brief: (§2)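 Isolated right atrium of male Hartley guinea pigs, 25 °C Krebs-Henseleit gassed 95% O2–5% CO2, 0.5 g tension; cumulative concentrations; beating rate via cardiometer triggered by isometric contraction. EC15 = concentration raising rate 15% above unstimulated; 3–5 experiments.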

[4] = organism: Cavia porcellus; assay: Effective concentration required in vitro for tracheal muscle (from male Hartley guinea pigs) relaxation; format: functional; conditions: Trachea
Method in brief: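 Tracheal ring chains from male Hartley guinea pigs (300–500 g), 37 °C Krebs-Henseleit pH 7.4, 95% O2–5% CO2, 0.5 g tension, spontaneous tone; cumulative compound addition, isotonic recording.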

[5] = system: Cavia porcellus; assay: Positive chronotropic effect, 15% increase in heart rate of male Hartley guinea pigs on intraduodenal administration (mean of 3-5 animals); format: functional
Method in brief: as §1

[6] = Bronchoselectivity expressed as ratio of stimulatory activity in the right atrium (EC15) to relaxant activity in the tracheal muscle (EC50); format: functional, Cardiac atrium
[7] = Bronchoselectivity, ratio of positive chronotropic action (ED15) to bronchodilator action (ED50); format: functional
[8] = organism: Cavia porcellus; assay: In vitro guinea pig heart stimulation (right atrium); format: functional; conditions: Cardiac atrium
Method in brief: as §2

[9] = molecular target: T1, Adenosine receptor A1 (Cavia porcellus, UniProt P47745); assay: Binding affinity against Adenosine A1 receptor of cerebral cortex using [3H]-CPX; format: tissue-based
T1 sequence (P47745 whole entry): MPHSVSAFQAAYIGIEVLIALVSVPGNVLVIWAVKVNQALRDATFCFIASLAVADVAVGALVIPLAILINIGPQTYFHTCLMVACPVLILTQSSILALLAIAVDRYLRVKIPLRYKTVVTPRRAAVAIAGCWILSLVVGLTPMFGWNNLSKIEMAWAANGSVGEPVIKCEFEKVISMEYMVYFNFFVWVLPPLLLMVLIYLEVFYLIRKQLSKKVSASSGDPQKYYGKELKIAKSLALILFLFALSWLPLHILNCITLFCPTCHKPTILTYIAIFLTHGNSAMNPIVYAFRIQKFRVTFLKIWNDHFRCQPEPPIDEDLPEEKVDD

[10] = molecular target: T1, Adenosine receptor A1; assay: Binding affinity against adenosine A1 receptor of cerebral cortex using [3H]CPX as a radioligand; format: tissue-based
[11] = molecular target: cyclic AMP phosphodiesterase (guinea pig); assay: Inhibition of cyclic AMP-phosphodiesterase ( PDE) in the supernatant of tracheal muscle homogenate
[12] = Bronchoselectivity expressed as ratio of positive chronotropic action (ED15) to bronchodilator action (ED50)

CCCn1c(=O)n(C)c(=O)c2[nH]cnc21
Ki [1]: 8 µM
ED50 [2]: 4.44 mg/kg
EC15 [3]: 3.3 µM
EC50 [4]: 1.6 µM
ED15 [5]: 5.7 mg/kg
Selectivity [6]: 2.1
Selectivity [7]: 1.3

CCCCn1c(=O)c2c(ncn2CC(C)=O)n(CCCC)c1=O [DENBUFYLLINE]
EC15 [8]: 6 µM
ED50 [2]: 5.9 mg/kg
Ki [9]: 16.5 µM
EC50 [4]: 0.01 µM
ED15 [5]: 90 mg/kg

Cn1c(=O)c2nc[nH]c2n(C)c1=O.O [THEOPHYLLINE]
EC15 [3]: 62 µM
ED15 [5]: 20.2 mg/kg

CCCn1c(=O)n(CCCN(C)C)c(=O)c2[nH]cnc21
Ki [1]: > 200 µM
Ki [10]: 43.2 µM
Ki [11]: 92 µM
EC15 [3]: > 100 µM
EC50 [4]: 20.5 µM
Selectivity [6]: 4.9

CCCn1c(=O)n(CCCO)c(=O)c2[nH]cnc21
Ki [1]: 68.7 µM
Ki [10]: 12 µM
Ki [11]: 12.6 µM
EC15 [3]: 26.4 µM
EC50 [4]: 5.1 µM
Selectivity [6]: 5.2

CCCn1c(=O)c2nc[nH]c2n(CCC)c1=O
Ki [10]: 0.21 µM
ED50 [2]: 4.69 mg/kg
EC15 [3]: 20 µM
ED15 [5]: 25.5 mg/kg

CCCn1c(=O)n(C)c(=O)c2c1ncn2CCC(=O)O
Ki [1]: > 200 µM
Ki [10]: > 200 µM
Ki [11]: > 200 µM
EC15 [3]: > 100 µM
EC50 [4]: > 100 µM
Selectivity [6]: 1

CCCn1c(=O)n(CC(=O)O)c(=O)c2[nH]cnc21
Ki [1]: > 200 µM
Ki [10]: > 200 µM
Ki [11]: > 200 µM
EC15 [3]: > 100 µM
EC50 [4]: 41 µM
Selectivity [6]: 2.4

CCCn1c(=O)n(CCC(N)=O)c(=O)c2[nH]cnc21
Ki [1]: > 200 µM
Ki [10]: 31.5 µM
Ki [11]: 56.3 µM
EC15 [3]: 31.2 µM
EC50 [4]: 13.1 µM
Selectivity [6]: 2.4

C=CCCn1c(=O)c2[nH]cnc2n(CCC)c1=O
Ki [1]: 3.2 µM
Ki [10]: 0.06 µM
Ki [11]: 14.6 µM
ED50 [2]: 1.84 mg/kg
EC15 [3]: 4.5 µM
Selectivity [12]: 6
EC50 [4]: 0.2 µM
ED15 [5]: 11 mg/kg
Selectivity [6]: 22.5

CCCn1c(=O)n(C)c(=O)c2c1ncn2CCCN(C)C
Ki [1]: > 200 µM
Ki [10]: > 200 µM
Ki [11]: > 200 µM
EC15 [3]: > 100 µM
EC50 [4]: > 100 µM
Selectivity [6]: 1

CCCn1c(=O)n(CCOCC)c(=O)c2[nH]cnc21
Ki [1]: 12 µM
Ki [10]: 1.9 µM
Ki [11]: 22.3 µM
ED50 [2]: 1.7 mg/kg
EC15 [3]: 25.3 µM
EC50 [4]: 0.07 µM
ED15 [5]: 20 mg/kg
Selectivity [6]: 361
Selectivity [7]: 11.8

CCCn1c(=O)n(CCCOC)c(=O)c2[nH]cnc21
Ki [1]: 15.7 µM
Ki [10]: 12.4 µM
Ki [11]: 48.7 µM
ED50 [2]: 0.72 mg/kg
EC15 [3]: 31.3 µM
EC50 [4]: 2.9 µM
ED15 [5]: 10.7 mg/kg
Selectivity [6]: 10.8
Selectivity [7]: 14.9

CCCn1c(=O)n(CCCCC(C)=O)c(=O)c2[nH]cnc21
Ki [10]: 23.1 µM
Ki [11]: 16.4 µM
ED50 [2]: 2.55 mg/kg
EC15 [3]: 3.6 µM
EC50 [4]: 0.06 µM
ED15 [5]: 13.5 mg/kg
Selectivity [6]: 62
Selectivity [7]: 5.3

CCCn1c(=O)n(C)c(=O)c2c1ncn2CC(C)=O
Ki [1]: > 200 µM
Ki [10]: 95.7 µM
Ki [11]: 20.7 µM
ED50 [2]: 1.49 mg/kg
EC15 [3]: 37.5 µM
EC50 [4]: 1.9 µM
ED15 [5]: 30 mg/kg
Selectivity [6]: 19.7
Selectivity [7]: 20.1

CCCn1c(=O)n(CCC(C)=O)c(=O)c2[nH]cnc21
Ki [1]: 144 µM
Ki [10]: 11.2 µM
Ki [11]: 13 µM
EC15 [3]: 27 µM
EC50 [4]: 3.5 µM
Selectivity [6]: 7.7

CCCn1c(=O)n(C)c(=O)c2c1ncn2CCC#N
Ki [1]: > 200 µM
Ki [10]: 88.6 µM
Ki [11]: 46 µM
EC15 [3]: > 100 µM
EC50 [4]: 27.6 µM
Selectivity [6]: 3.6

CCCn1c(=O)n(C)c(=O)c2c1ncn2CCO
Ki [1]: > 200 µM
Ki [10]: 41.4 µM
Ki [11]: 28.7 µM
EC15 [3]: > 100 µM
EC50 [4]: 31.8 µM
Selectivity [6]: 3.1

CC(=O)CCCCn1c(=O)c2c(ncn2C)n(C)c1=O [PENTOXIFYLLINE]
Ki [10]: 180 µM
ED50 [2]: 43 mg/kg
EC15 [3]: 52.4 µM
EC50 [4]: 28.3 µM
ED15 [5]: 39.4 mg/kg

CCCn1c(=O)n(C)c(=O)c2c1ncn2CCOCC
Ki [1]: 22.9 µM
Ki [10]: 24.3 µM
Ki [11]: 136 µM
ED50 [2]: 12.1 mg/kg
EC15 [3]: > 100 µM
EC50 [4]: 4.6 µM
ED15 [5]: 25.2 mg/kg
Selectivity [6]: 21.7
Selectivity [7]: 2.1

CCCn1c(=O)n(CCO)c(=O)c2[nH]cnc21
Ki [1]: > 200 µM
Ki [10]: 50 µM
Ki [11]: 14.1 µM
EC15 [3]: 2 µM
EC50 [4]: 0.51 µM
Selectivity [6]: 3.9

CCCn1cnc2c1c(=O)n(C)c(=O)n2CCC
Ki [1]: 43.8 µM
ED50 [2]: 27.5 mg/kg
EC15 [3]: > 100 µM
EC50 [4]: 5 µM
ED15 [5]: > 100 mg/kg
Selectivity [6]: 20
Selectivity [7]: > 3.6

CCCn1c(=O)[nH]c(=O)c2nc[nH]c21 [ENPROFYLLINE]
EC15 [3]: 18.3 µM
ED15 [5]: 95.1 mg/kg

CCCn1c(=O)n(CCN(C)C)c(=O)c2[nH]cnc21
Ki [1]: > 200 µM
Ki [10]: 4.3 µM
Ki [11]: 9 µM
ED50 [2]: 5.65 mg/kg
EC15 [3]: > 100 µM
EC50 [4]: 2.7 µM
ED15 [5]: > 100 mg/kg
Selectivity [6]: 37
Selectivity [7]: > 17.7

C=CCCn1cnc2c1c(=O)n(C)c(=O)n2CCC
Ki [1]: 5.6 µM
Ki [10]: 6 µM
Ki [11]: 29.9 µM
EC15 [3]: 30.6 µM
EC50 [4]: 16.8 µM
Selectivity [6]: 1.8

CCCn1c(=O)n(CC(C)=O)c(=O)c2[nH]cnc21
Ki [1]: > 200 µM
Ki [10]: 11.4 µM
Ki [11]: 46.4 µM
EC15 [3]: 45.7 µM
EC50 [4]: 14.9 µM
Selectivity [6]: 3.1
